Laboratory results as given in ChEMBL document CHEMBL4480450, “Cytotoxic Germacrane-Type Sesquiterpene Lactones from the Whole Plant of Carpesium lipskyi” (J Nat Prod, 2019).

Experiments:
[1] = system: HL-60; experiment: Cytotoxicity against human HL60 cells after 72 hrs by CCK8 assay; format: functional, cell-based; settings: HL-60, 72 h
Method in brief: (§1)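 Cells seeded in 96-well plates and left overnight at 37 °C in humidified 5% CO2. Serial dilutions of the compounds added, then 72 h further incubation. CCK-8 reagent added for the last 4 h and absorbance read at 450 nm.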

[2] = system: A549; experiment: Cytotoxicity against human A549 cells after 72 hrs by CCK8 assay; format: functional, cell-based; settings: A549, 72 h; method in brief: as §1

Row | Compound | IC50 [1] | IC50 [2]
1 | C=C1C(=O)O[C@@H]2[C@@H]1[C@H](O)[C@@H](OC(=O)C(C)C)[C@@H](C)CCC(=O)[C@](C)(O)[C@H]2OC(=O)C(C)C | 5.9 µM | 4 µM
2 | C=C1C(=O)O[C@H]2[C@@H]1[C@@H](OC(=O)CC(C)C)[C@@]1(O)O[C@H](CC[C@H]1C)[C@](C)(O)[C@@H]2OC(=O)C(C)C | 6.2 µM | 10.3 µM
3 | C=C1C(=O)O[C@H]2[C@@H]1[C@@H](OC(=O)CC(C)C)[C@@]1(O)O[C@H](CC[C@H]1C)[C@](C)(O)[C@@H]2OC(=O)C(C)CC (stereo not given in full) | 5.6 µM | 6.7 µM
4 | C=C1C(=O)O[C@H]2[C@H]1[C@H](OC(=O)/C(C)=C\C)C(=O)[C@H](C)CCC[C@](C)(O)[C@@H]2OC(=O)C(C)C | 3 µM | 4.7 µM
5 | C=C1C(=O)O[C@H]2[C@H]1[C@H](OC(=O)C(C)C)C(=O)[C@H](C)CCC[C@](C)(O)[C@@H]2OC(=O)C(C)C | 5 µM | 5.2 µM
6 | C=C1C(=O)O[C@H]2[C@@H]1[C@H](OC(=O)CC(C)C)C(=O)[C@H](C)C[C@H]1O[C@@H]1[C@](C)(O)[C@@H]2OC(=O)C(C)C | 2.8 µM | > 10 µM
7 | C=C1C(=O)O[C@H]2[C@H]1[C@@H](O)[C@H](OC(=O)CC(C)C)[C@H](C)CCC(=O)[C@](C)(O)[C@@H]2OC(=O)C(C)C (relative stereo) | 5.5 µM | 6.2 µM
8 | COc1cccc2c1C(=O)c1c(O)c3c(c(O)c1C2=O)C[C@@](O)(C(=O)CO)C[C@@H]3O[C@H]1C[C@H](N)[C@H](O)[C@H](C)O1 [DOXORUBICIN] |  | 0.4 µM
